This note sets out measurements from ChEMBL document CHEMBL5360619.

Active and inactive are the calls of the source. The calls are words filed in the database; no cut-off is given here.

A short description of data set [1]: Solubility of compound in tween-free sauton's medium. In kind it is physicochemical.
Data set [2] concerns the target T1, Cytochrome P450 3A4 (Homo sapiens, UniProt P08684). Put plainly: Inhibition of CYP3A4 in human liver microsomes using midazolam as substrate incubated for 10 mins in presence of NADPH by LC-MS/MS analysis. The class given is ADME, Microsome. The essentials: (§1)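 Human liver microsomes 0.2 mg/mL in 100 mM phosphate pH 7.4; compound final 1, 10 and 100 μM (1% DMSO). Substrates: midazolam 5 μM (10 min) or testosterone 50 μM (30 min). Started with NADPH, stopped with ice-cold acetonitrile containing internal standard; LC–MS/MS.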

In data set [3] the target is T1, Cytochrome P450 3A4. Put plainly: Inhibition of CYP3A4 in human liver microsomes using testosterone as substrate incubated for 30 mins in presence of NADPH by LC-MS/MS analysis. The class given is ADME, Microsome. The essentials: as §1
A short description of data set [4]: Apparent permeability across apical to basolateral side in human Caco-2 cells at 2 uM by LC-MS/MS analysis. The class given is ADME, cell-based. Summed up:
(§2)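 Caco-2 monolayers grown on permeable filters, used day 21. Drug solution 2 μM in prewarmed HBSS applied apical or basolateral, pH 7.4 both sides, 37 °C, stirring 500 rpm; 5 μM enalaprilat as integrity control. Receiver sampled at 30 min, donor sampled for mass balance; LC–MS/MS with warfarin internal standard.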

Data set [5] is described as follows: Efflux ratio of apparent permeability across […] side in human Caco-2 cells at 2 uM by LC-MS/MS analysis. The class given is ADME, cell-based. Particulars: caco-2, 2 µM. Summed up:
as §2

The subject of data set [6] is CYP3A4. Put plainly: Selectivity index, ratio of IC50 for CYP3A4 in human liver microsomes using midazolam as substrate to IC50 for antimycobacterial activity against Mycobacterium tuberculosis Erdman. The class given is toxicity. Particulars: probe midazolam, read-out: Ratio IC50.
The subject of data set [7] is CYP3A4. The data set can be described thus: Selectivity index, ratio of IC50 for CYP3A4 in human liver microsomes using testosterone as substrate to IC50 for antimycobacterial activity against Mycobacterium tuberculosis Erdman. The class given is toxicity. Particulars: probe testosterone, read-out: Ratio IC50.
Data set [8] relates to RAW264.7. The data set can be described thus: Cytotoxicity against mouse RAW264.7 cells assessed as reduction in cell viability at 0.01 to 10 uM incubated for 5 days by SYTO 60 dye based automated high-content fluorescent microscopic analysis. In kind it is toxicity. Particulars: raw264.7, 120 h, dose 0.01-10 µM, time 5 day. Summed up:
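RAW 264.7 cells in RPMI-1640 with 10% heat-inactivated FBS, 20,000 cells/well added to compounds acoustically dispensed from DMSO stocks, DMSO backfill; 5 days at 37 °C, 5% CO2. SYTO 60 staining, four confocal images per well, total cell number counted; dose–response plotted.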

Data set [9] relates to Mycobacterium tuberculosis. The data set can be described thus: Inhibition of biofilm formation in Mycobacterium tuberculosis Erdman assessed as inhibition of biofilm pellicle formation at 2.5 to 50 uM pretreated for 3 weeks under low oxygen and further treated for 3 weeks under aerated condition in presence of 0.05% tyloxapol by optical density based analysis. The class given is functional, organism-based. Particulars: dose 2.5-50 µM, time 6.0 weeks. Summed up: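 Pellicle assay with 0.05% tyloxapol added to each well to prevent biofilm; otherwise Sauton's medium inoculated with Mtb plus compound, sealed airtight 3 weeks at 37 °C, 5% CO2, then opened for 3 weeks aerobic.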

Data set [10] can be described thus: Therapeutic index, ratio of LD50 for human IMR-90 cells to IC50 for antimycobacterial activity against Mycobacterium tuberculosis Erdman. To be noted: read-out: TI. In kind it is toxicity. Summed up: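 LD50 from 48 h MTT assay in HEK 293, BEAS-2B or IMR-90 cells divided by MABA IC50 against Mtb.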
Data set [11] is described as follows: Cytotoxicity against human Calu-3 cells assessed as reduction in cellular ATP level incubated for 72 hrs by celltiter-glo assay. Particulars: read-out: LD50. In kind it is toxicity, cell-based. Summed up:
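Calu-3 cells (DMEM, 10% FBS) plated 10,000/well for 18 h, then medium switched to 2% FBS; eight twofold doses 250 down to […], compounds as imidazole salts in DMSO with IMD/DMSO controls.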

Data set [12] has as its system Mycobacterium tuberculosis. The data set can be described thus: Antimycobacterial activity against Mycobacterium tuberculosis H37Rv expressing GFP infected in mouse RAW264.7 cells assessed as inhibition of intracellular mycobacterial growth by measuring reduction in percentage of infected cells incubated for 5 days by SYTO 60 dye based automated high-content fluorescent microscopic analysis. The class given is functional, organism-based. To be noted: time 5.0 day. Summed up: (§3)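 RAW 264.7 macrophages infected with GFP-expressing H37Rv for 3 h at 37 °C with shaking, washed by centrifugation, then seeded at 20,000 cells/well onto compounds dispensed acoustically from DMSO stocks, DMSO backfill. Incubated 5 days at 37 °C, 5% CO2, stained with SYTO 60, four confocal images per well; percentage of infected cells and bacterial area per infected cell scored. IC50 from dose–response; four replicates.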

Data set [13] relates to Mycobacterium tuberculosis. Put plainly: Antimycobacterial activity against Mycobacterium tuberculosis H37Rv expressing GFP infected in mouse RAW264.7 cells assessed as inhibition of intracellular mycobacterial growth by measuring reduction in bacterial area per infected cells incubated for 5 days by SYTO 60 dye based automated high-content fluorescent microscopic analysis. In kind it is functional, organism-based. To be noted: time 5.0 day. The essentials:
as §3

T1 sequence (P08684 whole entry): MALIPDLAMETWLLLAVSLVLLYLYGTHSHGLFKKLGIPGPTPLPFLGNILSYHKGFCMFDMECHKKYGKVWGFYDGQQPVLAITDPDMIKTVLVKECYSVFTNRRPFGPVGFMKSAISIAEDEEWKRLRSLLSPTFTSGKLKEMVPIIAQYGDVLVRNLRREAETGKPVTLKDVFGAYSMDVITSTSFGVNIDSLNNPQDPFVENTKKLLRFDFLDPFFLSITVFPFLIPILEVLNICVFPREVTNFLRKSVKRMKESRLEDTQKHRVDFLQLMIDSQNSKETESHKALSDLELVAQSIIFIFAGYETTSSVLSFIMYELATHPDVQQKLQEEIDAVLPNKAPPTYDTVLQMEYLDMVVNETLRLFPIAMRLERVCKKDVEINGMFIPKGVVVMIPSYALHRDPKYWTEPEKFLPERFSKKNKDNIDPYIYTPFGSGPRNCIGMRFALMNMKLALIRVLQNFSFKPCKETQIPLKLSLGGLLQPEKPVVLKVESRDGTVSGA

For the molecule `O=C(O)C1CSc2c(C3CC3)c(CSc3nnc(-c4cccc(C(F)(F)F)c4)o3)cc(=O)n21` (racemic), the solubility result in data set [1] is reported as “Insoluble”.
Same read-out and setting: then `O=C(O)C1CSc2c(C3CC3)c(-c3cc(-c4ccccc4)no3)cc(=O)n21` (racemic), with “Insoluble”.
Take `CC(C)(C)c1ccc(-c2nnc(SCc3cc(=O)n4c(c3C3CC3)SCC4C(=O)O)o2)cc1` (racemic): the IC50 in data set [2] and in data set [3] was > 100 µM in each case. The Papp A→B at 2 µM in data set [4] worked out at 0.88 ×10⁻⁶ cm/s. In addition, in [5], the Ratio was 1.5.
Turning to `O=C(O)C1CSc2c(C3CC3)c(Cc3cccc4ccccc34)cc(=O)n21.c1c[nH]cn1` (racemic), the selectivity ratio in data set [6] and in data set [7] was ≥ 16 each time. In data set [8], the Activity result was “Non-Toxic”.
Take `O=C(O)C1CSc2c(C3CC3)c(-c3cc(-c4ccc5ccccc5c4)no3)cc(=O)n21.c1c[nH]cn1` (racemic): in data set [9], the inhibition result is “inactive”. Moreover, the values for the selectivity ratio in data set [10], in [6] and in [7] were 168, ≥ 16 and ≥ 16, respectively. Further, the CC50 at 72 h in data set [11] is > 250 µM. The outcome in [12] and in [13] was Active. In addition, the Activity entry in data set [8] was “Non-Toxic”.
As to `CC(C)(C)c1ccc(-n2cc(-c3cc(=O)n4c(c3C3CC3)SCC4C(=O)O)nn2)cc1` (racemic), the IC50 in data set [2] and in data set [3] was > 100 µM in each case.
